Data reported in ChEMBL document CHEMBL1828627, “High-throughput-screening-based identification and structure-activity relationship characterization defined (S)-2-(1-aminoisobutyl)-1-(3-chlorobenzyl)benzimidazole as a highly antimycotic agent nontoxic to cell lines” (J Med Chem, 2011).
Values after ≈ are worked out from the molar mass of the structure shown. Each block holds one molecule with its values, some of them ahead of it. Active and inactive are the calls of the source.

Columns and labels:
[1] = test system: Candida albicans; assay: Antifungal activity against Candida albicans SC5314 infected in HeLa cells after 5 days by fluorescein diacetate assay; assay type: functional, organism-based; conditions: Candida albicans, SC5314, HeLa, 120 h; read-out: IC50
Procedure, shortened: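 HeLa cells co-incubated with C. albicans and compound for 5 days. Dose–response from resynthesized compounds. Host-cell viability checked microscopically at 18 h, then quantified at day 5 by fluorescein diacetate conversion to a fluorophore by live cells. Wells also inspected visually for yeast growth. Controls: untreated uninfected HeLa (~100%) and untreated infected HeLa (~0%). IC50 derived from infected cells; CC50 as half-maximal cytotoxic concentration.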

[2] = Selectivity index of CC50 for human HeLa cells to IC50 for Candida albicans SC5314 infected in HeLa cells
Procedure, shortened: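 Selectivity index calculated as CC50/IC50. CC50 is the half-maximal cytotoxic concentration in HeLa cells; IC50 is the half-maximal antimycotic concentration in the C. albicans–infected HeLa assay. Both come from 5-day fluorescein diacetate viability readouts.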

[3] = test system: Candida albicans; assay: Antifungal activity against Candida albicans DSMZ 11949 by broth dilution method; assay type: functional
Procedure, shortened: (§1)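 MICs by broth microdilution following CLSI M27-A3 for yeasts, with fluconazole as the reference antifungal. Panel covered type strains and clinical isolates of Candida spp. (21 strains). Reference control strains: C. albicans DSMZ 11949, C. glabrata ATCC 90030, C. parapsilosis 22019 and 90018, Issatchenkia orientalis ATCC 6258. MIC in μg/mL; averages given as geometric means.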

[4] = Cytotoxicity against human HeLa cells assessed as cell viability after 5 days by fluorescein diacetate assay; assay type: cell-based
[5] = test system: Nakaseomyces glabratus; assay: Antifungal activity against Candida glabrata ATCC 90030 by broth dilution method; assay type: functional; procedure, shortened: as §1
[6] = test system: Candida parapsilosis; assay: Antifungal activity against Candida parapsilosis 22019 by broth dilution method; assay type: functional; conditions: Lodderomyces parapsilosis; procedure, shortened: as §1
[7] = test system: Candida parapsilosis; assay: Antifungal activity against Candida parapsilosis 90018 by broth dilution method; assay type: functional; conditions: Lodderomyces parapsilosis; procedure, shortened: as §1
[8] = test system: Pichia kudriavzevii; assay: Antifungal activity against Issatchenkia orientalis ATCC 6258 by broth dilution method; assay type: functional; procedure, shortened: as §1
[9] = test system: Nakaseomyces glabratus; assay: Antifungal activity against Candida glabrata AN 8626 by broth dilution method; assay type: functional; procedure, shortened: as §1
[10] = test system: Nakaseomyces glabratus; assay: Antifungal activity against Candida glabrata CG 7 by broth dilution method; assay type: functional; procedure, shortened: as §1
[11] = test system: Candida albicans; assay: Antifungal activity against Candida albicans CA20 by broth dilution method; assay type: functional; procedure, shortened: as §1
[12] = test system: Candida albicans; assay: Antifungal activity against Candida albicans CA21 by broth dilution method; assay type: functional; procedure, shortened: as §1
[13] = test system: Candida albicans; assay: Antifungal activity against Candida albicans MY 2902/2008 by broth dilution method; assay type: functional; procedure, shortened: as §1
[14] = test system: Candida albicans; assay: Antifungal activity against Candida albicans SCS 71865 L by broth dilution method; assay type: functional; procedure, shortened: as §1
[15] = test system: Candida albicans; assay: Antifungal activity against Candida albicans Jg 32570 by broth dilution method; assay type: functional; procedure, shortened: as §1
[16] = test system: Candida albicans; assay: Antifungal activity against Candida albicans AM2001/2007 by broth dilution method; assay type: functional; procedure, shortened: as §1
[17] = test system: Candida albicans; assay: Antifungal activity against Candida albicans AN 1699 by broth dilution method; assay type: functional; procedure, shortened: as §1
[18] = test system: Candida albicans; assay: Antifungal activity against Candida albicans AN 1994 by broth dilution method; assay type: functional; procedure, shortened: as §1
[19] = test system: Candida tropicalis; assay: Antifungal activity against Candida tropicalis AN 1946 by broth dilution method; assay type: functional; procedure, shortened: as §1
[20] = test system: Candida albicans; assay: Antifungal activity against Candida albicans AN 562 by broth dilution method; assay type: functional; procedure, shortened: as §1
[21] = test system: Candida albicans; assay: Antifungal activity against Candida albicans VB 1723 by broth dilution method; assay type: functional; procedure, shortened: as §1
[22] = test system: Candida albicans; assay: Antifungal activity against Candida albicans AN 3156 by broth dilution method; assay type: functional; procedure, shortened: as §1
[23] = test system: Candida parapsilosis; assay: Antifungal activity against Candida parapsilosis AN 5485 by broth dilution method; assay type: functional; conditions: Lodderomyces parapsilosis; procedure, shortened: as §1
[24] = test system: Candida parapsilosis; assay: Antifungal activity against Candida parapsilosis AV 7675 by broth dilution method; assay type: functional; conditions: Lodderomyces parapsilosis; procedure, shortened: as §1
[25] = test system: Candida albicans; assay: Antifungal activity against Candida albicans SC5314 infected in HeLa cells at 20 uM after 5 days by fluorescein diacetate assay; assay type: functional, organism-based
Procedure, shortened: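 Primary HTS: HeLa cells co-incubated with C. albicans plus a single compound at ~20 μM for 5 days. Viability checked microscopically at 18 h and quantified at day 5 by fluorescein diacetate fluorescence. Wells also scanned visually for yeast growth. Hit criterion: >40% signal relative to the uninfected untreated HeLa (~100%) and infected untreated HeLa (~0%) controls.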

- IC50 [1]: 0.5 µM
Structure (SMILES): C[C@@H]1[C@H](O)[C@@H](C)/C=C/C=C/C=C/C=C/C=C/C=C/C=C/[C@H](O[C@@H]2O[C@H](C)[C@@H](O)[C@H](N)[C@@H]2O)C[C@@H]2O[C@](O)(C[C@@H](O)C[C@@H](O)[C@H](O)CC[C@@H](O)C[C@@H](O)CC(=O)O[C@H]1C)C[C@H](O)[C@H]2C(=O)O [AMPHOTERICIN B]

- MIC [3]: 2 µg/mL (≈ 6.37 µM)
- IC50 [1]: 0.75 µM
- MIC [5]: 0.125 µg/mL (≈ 0.398 µM)
- MIC [6]: 2 µg/mL (≈ 6.37 µM)
- MIC [7]: 0.5 µg/mL (≈ 1.59 µM)
- MIC [8]: 0.5 µg/mL (≈ 1.59 µM)
- MIC [9]: 0.125 µg/mL (≈ 0.398 µM)
- MIC [10]: 2 µg/mL (≈ 6.37 µM)
- MIC [11]: 0.125 µg/mL (≈ 0.398 µM)
- MIC [12]: 0.125 µg/mL (≈ 0.398 µM)
- MIC [13]: 16 µg/mL (≈ 51 µM)
- MIC [14]: 64 µg/mL (≈ 204 µM)
- MIC [15]: 16 µg/mL (≈ 51 µM)
- MIC [16]: 0.25 µg/mL (≈ 0.797 µM)
- MIC [17]: 32 µg/mL (≈ 102 µM)
- MIC [18]: 16 µg/mL (≈ 51 µM)
- MIC [19]: 4 µg/mL (≈ 12.7 µM)
- MIC [20]: 16 µg/mL (≈ 51 µM)
- MIC [21]: 0.25 µg/mL (≈ 0.797 µM)
- MIC [22]: 16 µg/mL (≈ 51 µM)
- MIC [23]: 1 µg/mL (≈ 3.19 µM)
- MIC [24]: 8 µg/mL (≈ 25.5 µM)
Structure (SMILES): CC(C)[C@H](N)c1nc2ccccc2n1Cc1cccc(Cl)c1
- Ratio CC50/IC50 [2]: 130
- CC50 at 120 h [4]: 97.5 µM

- IC50 [1]: 5 µM
Structure (SMILES): CC(C)(N)c1nc2ccccc2n1Cc1ccc(Cl)cc1
- Ratio CC50/IC50 [2]: 10
- CC50 at 120 h [4]: 50 µM
- inhibition [25]: inactive

Structure (SMILES): CC(C)C[C@H](N)c1nc2cc(Cl)c(Cl)cc2n1Cc1cccc(F)c1
- inhibition [25]: inactive

Structure (SMILES): COc1cccc(Cn2c([C@@H](N)CC(C)C)nc3ccccc32)c1
- inhibition [25]: inactive

Structure (SMILES): CC(C)C[C@H](N)c1nc2cc(C(F)(F)F)ccc2n1Cc1ccc(Cl)cc1
- inhibition [25]: inactive

Structure (SMILES): CCC[C@H](N)c1nc2ccccc2n1Cc1cccc(F)c1
- inhibition [25]: inactive

Structure (SMILES): COc1cccc(Cn2c([C@@H](N)C(C)C)nc3cc(C(F)(F)F)ccc32)c1
- inhibition [25]: inactive

Structure (SMILES): COc1cccc(Cn2c([C@@H](N)CC(C)C)nc3cc(C(F)(F)F)ccc32)c1
- inhibition [25]: inactive

Structure (SMILES): CC(C)(N)c1nc2cc(C(F)(F)F)ccc2n1Cc1ccc(Cl)cc1
- inhibition [25]: inactive

Structure (SMILES): C[C@H](N)c1nc2ccccc2n1Cc1ccc(Cl)cc1
- inhibition [25]: inactive
